In the library only some 4% were active in any assay of this set; here they are far more common.
iPSC survival up: increases survival of single human iPS cells | survival enhancement, % at 20 µM | hiPSC single-cell survival, ATPlite luminescence; 100% = ROCK inhibitor wells, 0% = DMSO | actives 0.044% (n = 360,000) | AID 602274; in the data active = survival enhancement above about 18%;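 also: cells exposed to compounds for 16 hours before the ATP read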
NR3A LBD binder: modulators (binders) of human NR3A ligand-binding domain. NR3A LBD differential scanning fluorimetry, Tm shift; 0% = protein alone, 100% = glycine-bound protein. AID 1259313. Tm shift relative to glycine control, % at 25 µM. actives 2.5% (n = 340,000);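 active = melting temperature shift of at least 10% of the positive control shift, at one fixed dose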
Arrestin-AP2 inh: human beta-arrestin and AP2 interaction inhibition | AID 504490 | FITC-arrestin peptide / GST-AP2 beads, flow cytometry; AP2 beta2 appendage carries R879A mutation | inhibition, % at 10 µM | actives 0.31% (n = 340,000);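 active = inhibition above a set limit, near 3 SD of compounds lacking own fluorescence, cut at about 54% in these data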;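 also: plate controls were DMSO wells for no effect and 5 µM unlabelled arrestin peptide for full effect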
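System: GST-tagged AP2 beta2-adaptin appendage (R879A) on 4 µm glutathione beads / Reagent: FITC-arrestin peptide, 50 nM / Detection: HyperCyt-sampled flow cytometry, FL1 channel, ex 488/em 535 nm / Timing: 12 min plus 1 h, RT / Buffer or medium: PBS plus Tween 20 (0.05%) and BSA (0.1%)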
SENP1 FRET inh: blocks the human SENP1 SUMO protease catalytic domain; Q9P0U3; recombinant SENP1 catalytic domain, CyPet-SUMO1-YPet FRET cleavage; inhibition, % at 10 µM; actives 0.21% (n = 360,000); AID 624204;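 active = inhibition at least 30% at 10 µM, raw YFP signal under a set limit, fluorescence ratio 0.5 to 1.5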;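 also: 0% = enzyme with DMSO and 100% = no enzyme wells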
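Material – human SENP1 catalytic domain · Input – SENP1 enzyme, 20 pM final · Compound dosing – single concentration of 10 µM compound, 0.5% DMSO final · Timing – enzyme reaction for 50 min at room temperature, dark · Measured by – FRET fluorescence in CFP and YFP emission channels · Control set – no-enzyme wells low, DMSO-plus-enzyme wells high control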
H9c2 protect: modulators protecting cardiomyocytes from myocardial damage; H9c2 cardiomyocytes, H2O2 injury protection, ATPLite, 2 h; protection from H2O2 cell death, % at 20 µM; actives 0.63% (n = 360,000);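 active = compounds giving at least 50% protection of heart cells from peroxide-induced death in the single-dose screen, raw or plate-pattern-corrected value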;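 also: 0% = DMSO wells with peroxide and 100% = DMSO wells without peroxide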
FAS-TE inh: FAS thioesterase (human) inhibition; P49327; recombinant FAS-TE, OMFH fluorogenic substrate, fluorescence endpoint; inhibition, % at 15 µM; actives 0.67% (n = 360,000); AID 602261;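 active = compounds whose normalised, plate-corrected inhibition of enzyme fluorescence in the single-dose primary screen is 50% or more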;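 also: 0% = DMSO with enzyme and 100% = substrate without enzyme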
Target sequence (P49327 whole entry, looked up): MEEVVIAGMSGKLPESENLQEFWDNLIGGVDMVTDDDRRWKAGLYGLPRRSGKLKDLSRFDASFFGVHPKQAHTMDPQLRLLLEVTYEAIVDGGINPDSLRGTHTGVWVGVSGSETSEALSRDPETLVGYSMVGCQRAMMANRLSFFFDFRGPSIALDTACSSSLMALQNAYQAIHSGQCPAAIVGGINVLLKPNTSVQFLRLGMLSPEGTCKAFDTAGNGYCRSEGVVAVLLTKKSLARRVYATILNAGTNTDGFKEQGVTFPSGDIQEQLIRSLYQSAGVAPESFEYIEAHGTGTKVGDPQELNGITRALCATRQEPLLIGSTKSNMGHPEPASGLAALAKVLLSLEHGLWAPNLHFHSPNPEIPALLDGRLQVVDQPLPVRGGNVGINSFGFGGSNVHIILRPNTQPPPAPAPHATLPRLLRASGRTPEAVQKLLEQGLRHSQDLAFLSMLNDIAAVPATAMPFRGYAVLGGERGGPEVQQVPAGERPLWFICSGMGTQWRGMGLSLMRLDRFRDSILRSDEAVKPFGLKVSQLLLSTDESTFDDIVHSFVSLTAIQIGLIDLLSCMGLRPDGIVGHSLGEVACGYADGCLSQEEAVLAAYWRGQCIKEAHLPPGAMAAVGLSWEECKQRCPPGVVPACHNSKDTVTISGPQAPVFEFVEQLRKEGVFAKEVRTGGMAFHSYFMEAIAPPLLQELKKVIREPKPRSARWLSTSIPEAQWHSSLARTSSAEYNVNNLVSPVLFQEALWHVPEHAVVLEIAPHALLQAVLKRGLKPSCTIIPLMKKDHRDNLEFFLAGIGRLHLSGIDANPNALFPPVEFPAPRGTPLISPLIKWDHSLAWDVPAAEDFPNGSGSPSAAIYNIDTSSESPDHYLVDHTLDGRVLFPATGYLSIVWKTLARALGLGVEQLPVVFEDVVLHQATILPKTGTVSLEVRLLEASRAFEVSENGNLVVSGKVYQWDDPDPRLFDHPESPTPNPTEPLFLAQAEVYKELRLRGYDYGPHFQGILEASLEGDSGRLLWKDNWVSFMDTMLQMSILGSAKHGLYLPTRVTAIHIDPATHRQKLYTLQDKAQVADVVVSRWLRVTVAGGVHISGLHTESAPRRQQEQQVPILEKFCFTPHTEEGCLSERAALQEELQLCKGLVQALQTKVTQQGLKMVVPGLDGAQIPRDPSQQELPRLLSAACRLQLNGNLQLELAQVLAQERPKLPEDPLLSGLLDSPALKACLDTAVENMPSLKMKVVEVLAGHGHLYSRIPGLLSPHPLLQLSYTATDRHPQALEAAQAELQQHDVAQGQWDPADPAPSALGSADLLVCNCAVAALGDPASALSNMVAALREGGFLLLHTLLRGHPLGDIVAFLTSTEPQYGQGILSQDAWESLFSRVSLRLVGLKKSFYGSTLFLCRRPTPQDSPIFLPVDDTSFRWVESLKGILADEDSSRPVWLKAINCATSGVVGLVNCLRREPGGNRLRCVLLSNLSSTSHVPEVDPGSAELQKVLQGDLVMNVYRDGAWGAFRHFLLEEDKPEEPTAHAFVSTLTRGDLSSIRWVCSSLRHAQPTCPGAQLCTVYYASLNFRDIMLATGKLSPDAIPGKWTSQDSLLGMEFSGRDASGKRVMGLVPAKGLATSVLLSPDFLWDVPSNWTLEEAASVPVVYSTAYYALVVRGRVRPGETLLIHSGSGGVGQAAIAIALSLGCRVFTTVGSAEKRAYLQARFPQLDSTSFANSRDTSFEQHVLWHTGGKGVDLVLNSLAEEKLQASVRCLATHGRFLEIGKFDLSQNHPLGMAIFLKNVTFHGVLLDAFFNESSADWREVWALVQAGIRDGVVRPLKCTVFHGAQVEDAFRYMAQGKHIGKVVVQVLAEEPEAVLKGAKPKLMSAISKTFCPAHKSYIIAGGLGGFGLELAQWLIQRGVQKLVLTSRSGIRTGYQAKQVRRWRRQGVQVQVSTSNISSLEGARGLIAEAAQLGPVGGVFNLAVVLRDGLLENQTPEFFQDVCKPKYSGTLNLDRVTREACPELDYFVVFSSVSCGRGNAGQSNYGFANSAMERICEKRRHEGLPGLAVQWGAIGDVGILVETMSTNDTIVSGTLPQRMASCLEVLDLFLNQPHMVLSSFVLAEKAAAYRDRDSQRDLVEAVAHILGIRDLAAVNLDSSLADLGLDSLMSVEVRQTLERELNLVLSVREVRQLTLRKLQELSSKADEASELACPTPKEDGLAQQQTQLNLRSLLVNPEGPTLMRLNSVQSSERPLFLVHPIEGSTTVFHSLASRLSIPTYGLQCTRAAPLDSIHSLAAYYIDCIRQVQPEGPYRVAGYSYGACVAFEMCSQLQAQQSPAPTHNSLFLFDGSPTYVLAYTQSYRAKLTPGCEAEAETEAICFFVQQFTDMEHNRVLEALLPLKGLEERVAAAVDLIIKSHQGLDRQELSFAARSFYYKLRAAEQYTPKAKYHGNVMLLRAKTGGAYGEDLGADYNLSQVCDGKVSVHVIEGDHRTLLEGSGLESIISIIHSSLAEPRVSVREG
The depositor's hits bear a star; · = no result given.

SMILES	iPSC survival up	NR3A LBD binder	Arrestin-AP2 inh	SENP1 FRET inh	H9c2 protect	FAS-TE inh
O=C(Nc1ccccc1)Nc1ccc2snnc2c1	-3	32*	-12	-23	-36	6
COc1cc(OC)cc(C(=O)NNC(=O)c2ccccn2)c1	1	-1	0	1	51*	-4
O=C(Nc1ccc(NC(=O)c2cccs2)cc1)c1ccc(Br)o1	0	24*	2	3	-14	-1
CC1=C(C(=O)N(C(C)C)C(C)C)CC(CC(=O)NCCCCc2ccccc2)C(=O)N1CCCN1CCCC1=O (configuration not stated)	1	·	·	1	7	-6
C=CCC(NC(=O)N(C)C)(C(C)=O)C(=O)OC (configuration not stated)	·	·	·	1	·	·
COc1ccc(C(=O)Nc2ccccc2C(N)=O)cc1	-3	5	-6	2	-11	-6
Cc1ccc(S(=O)(=O)N2CCCCC2CCNC(=O)C(=O)NCc2ccco2)cc1 (configuration not stated)	0	18*	4	2	0	-2
COc1ccc(-c2oc3ccccc3c2C(=O)OCc2ccccc2OC)cc1	-1	17*	0	1	-7	33
O=C(CN1CCN(S(=O)(=O)c2ccc(Br)cc2)CC1)N/N=C/c1ccc(Cl)c([N+](=O)[O-])c1	-1	10*	10	1	-9	46
CC(C)C(C(=O)Nc1ccc2c(c1)OCCO2)N1C(=O)c2ccccc2C1=O (configuration not stated)	-1	-2	1	0	-1	6
O=C(Nc1ccc(S(=O)(=O)N2CCOCC2)cc1)c1ccc(Cl)s1	1	35*	-6	4	-10	13
COc1ccc(-c2ccnc(SCC(=O)c3ccc(OC)c(OC)c3)n2)cc1	3	14*	13	0	-6	17
COC(=O)C[C@@H]1C=C[C@@H](NS(=O)(=O)c2ccc(OC)cc2)[C@@H](CO)O1	·	·	·	4	·	·
Cc1[nH]c2ccccc2c1/C=N/NC(=O)c1cccs1	0	3	11	28	56*	-4
CCCCN1C(=O)/C(=C2/Sc3ccc(OC)cc3N2CC)SC1=S	0	0	-5	-36	8	-4
Cc1nc2c(OCc3ccc(C#N)cc3)cccn2c1N(C)C(=O)CCC1CCCC1	0	·	·	1	0	16
CC(C)C(NC(=O)OCc1ccccc1)C(=O)NC(Cc1c[nH]c2ccccc12)C(=O)O (configuration not stated)	-1	·	·	0	-1	-1
COc1ccc(-c2cc(C(=O)NCc3ccc(F)cc3)[nH]n2)c(C)c1	0	·	·	3	-1	1
O=C(Nc1nnc(-c2ccncc2)o1)C1CCCCC1	-1	2	19	-2	-2	-6
O=C(c1cc(=O)[nH]c2ccccc12)N1CCN(S(=O)(=O)c2ccc(Cl)cc2)CC1	1	1	-4	3	88*	1
COc1cccc(NC(=O)c2oc3ccc(S(=O)(=O)N4CCOCC4)cc3c2C)c1	0	-3	42	1	85*	6
COc1ccc(-c2ccc3c(c2)S(=O)(=O)c2cccc(C(=O)N4CCN(c5ccccn5)CC4)c2C3=O)cc1OC	2	·	·	16	88*	7
CN(c1ccc(OCc2nnc(-c3ccccc3)o2)cc1)S(=O)(=O)c1ccccc1	-4	20*	18	-2	-21	7
Cc1[nH]n(-c2ccccc2)c(=O)c1C(c1cccc([N+](=O)[O-])c1O)c1c(C)[nH]n(-c2ccccc2)c1=O	1	19*	29	3	-11	4
COc1cccc(-c2cc3nc(NCCN4CCCC4)n(C)c(=O)c3s2)c1	-1	·	·	-1	22	-7
SMILES	iPSC survival up	NR3A LBD binder	Arrestin-AP2 inh	SENP1 FRET inh	H9c2 protect	FAS-TE inh
Cc1ccc(/C=C(\C#N)c2nc3ccccc3[nH]2)s1	-2	19*	25	-25	-15	2
CCOc1ccc(C(=O)Nc2cccc([N+](=O)[O-])c2)cc1Br	2	27*	1	1	-6	12
CCN(C(=O)CSc1nc2ccccc2o1)C1CCS(=O)(=O)C1 (configuration not stated)	0	1	-10	2	-1	-9
Cc1nc(-[n+]2nc(-c3ccncc3)nn2-c2ccccc2)sc1C	-1	·	·	-3	8	12
O=C(O)c1cc(C(=O)O)cc(-c2ccc(/C=c3/sc4nc5ccccc5n4c3=O)o2)c1	·	10*	16	·	·	·
CCOc1ccc(NC(=O)C(C)Oc2ccccc2C(=O)Nc2cccc(Cl)c2Cl)cc1 (configuration not stated)	-1	12*	11	-2	-10	28
C=C(C)C1CC=C(CN2CCN(Cc3ccccc3)CC2)CC1 (configuration not stated)	0	-4	0	1	-1	0
CCC(CO)Nc1ccn2nc(-c3cccc(Cl)c3)cc2n1 (configuration not stated)	-3	·	·	-8	-6	-1
O=c1[nH]cc(F)c(=O)n1C1OC(CO)C(O)C1O (configuration not stated)	-1	·	·	-1	·	-5
CCCCCNC(=O)C1C(=O)Nc2ccccc2C(=O)N1c1c(C)cccc1C (configuration not stated)	·	·	·	2	·	·
CCN(CC)C1=N/C(=C\c2ccc(OC)cc2)C(=O)N1c1ccccc1	-1	12*	3	-71	-14	20
Cn1ncc([N+](=O)[O-])c1C(=O)Nc1ccc(-c2nc3ccccc3[nH]2)cc1	-2	·	7	2	7	-5
Cc1cc(NC(=O)c2cc(Cl)ccc2Cl)no1	0	2	-3	-1	-1	-2
C/C(=N\Nc1ccc([N+](=O)[O-])cc1)c1cc2ccccc2o1	0	27*	-4	-35	-16	26
CC(C)Oc1ccc(/C=N/NC(=O)c2nnn(-c3nonc3N)c2CN(C)c2ccccc2)cc1	0	11*	1	2	-2	24
COc1cc(Cc2cc(OC)c(O)c(OC)c2)cc(OC)c1O	-2	·	·	1	-4	-7
O=C(Nc1ccon1)Nc1cc(Cl)ccc1Cl	0	-10	21	1	-10	1
